Experimental findings from PubChem BioAssay AID463148 (The Scripps Research Institute Molecular Screening Center, 2010) are described below.

SMILES strings stand for the structures. The source made the active and inactive calls.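 Rule for the calls: active = fold change inhibition above 1.5; inactive = the rest.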

This assay deals with GAL4DBD-VP16 transactivation domain fusion (Human herpesvirus 1 VP16). The assay can be described thus: inhibition of VP16-driven luciferase reporter – cell-based, luminescence, HEK293T, powder samples, counter-screen for RORA inverse agonist project, late-stage follow-up (AID 463148). The settings on record: HEK293T GAL4-VP16 UAS-luciferase, 18-24 h, at 10 µM, hits give high values. An outline of the steps:
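Assay system: transfected HEK293T GAL4-VP16 UAS-luciferase reporter cells; Incubation: 20 h compound exposure after transfection; Measured by: luciferase luminescence; Read-out: fold change relative to DMSO wells; Control set: DMSO vehicle wells; Repeats: six replicates per compound, averaged.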
In general terms: Reporter assays use an easily measured gene product as a stand-in for the process of interest.
For the compound `O=C(Nc1ccc(C(O)(C(F)(F)F)C(F)(F)F)cc1)c1ccc(Cl)cc1`, the fold change inhibition was 1.27 (inactive).

As to `O=C(Nc1ccc(C(O)(C(F)(F)F)C(F)(F)F)cc1)c1ccc(F)cc1Cl`, the fold change inhibition was 1.01 (inactive).

As for `O=C(Nc1ccc(C(O)(C(F)(F)F)C(F)(F)F)cc1)c1ccccc1C(F)(F)F`, the fold change inhibition was 0.941 (inactive).

For `O=C(Nc1ccc(C(O)(C(F)(F)F)C(F)(F)F)cc1)c1ccc(F)cc1F`, the fold change inhibition is 1.68.

With `O=C(Nc1ccc(C(O)(C(F)(F)F)C(F)(F)F)cc1)c1c(F)cccc1F`, the fold change inhibition was 1.05 (inactive).

Regarding `O=S(=O)(Nc1ccc(C(O)(C(F)(F)F)C(F)(F)F)cc1)c1cccs1`, the fold change inhibition was 0.97 (inactive).
